# Measurements: ChEMBL document CHEMBL1932954, “An expedient synthesis of honokiol and its analogues as potential neuropreventive agents” (Bioorg Med Chem Lett, 2012)
# Calls of active or inactive are those of the source. The calls are words filed in the database; no cut-off is given here.
# Tested on: not listed separately
# Assay: Cytotoxicity against human SH-SY5Y cells assessed as cell viability at 300 uM by MTT assay
# Assay type: cell-based
# Conditions: read-out: Activity
# In short: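 SH-SY5Y human neuroblastoma cells were exposed to cumene hydroperoxide (CHP) or tert-butyl hydroperoxide (TBHP) at 300 µM for 3 h. Viability was read by MTT assay and expressed relative to untreated control cultures set as 100%. Values are mean ± SEM, n = 3, compared by ANOVA.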
row,SMILES,viability at 300 µM
1,CC(C)(C)OO [TERT-BUTYL HYDROPEROXIDE],72%
2,CC(C)(OO)c1ccccc1 [CUMENE HYDROPEROXIDE],64%

# Tested on: SH-SY5Y
# Assay: Neuroprotective activity in MPP+-stimulated human SH-SY5Y cells assessed as cell survival at 30 uM measured 24 hrs after MPP+-challenge by MTT assay
# Assay type: functional
# Conditions: read-out: Survival
# In short: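 SH-SY5Y neuroblastoma cells were co-treated with MPP+ (1 mM) and test compound (10–30 µM) for 24 h, with no pretreatment. Viability was read by MTT assay and given as percent of control without MPP+. Values are mean ± SEM, n = 4, compared by ANOVA.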
row,SMILES,viability at 30 µM
1,C=CCc1cc(-c2cc(CCC)ccc2O)ccc1O,83%
2,C#CCc1ccc(O)c(-c2ccc(O)c(CC=C)c2)c1,80%
3,C=CCc1ccc(O)c(-c2ccc(O)c(CCC)c2)c1,87%
4,CCCc1ccc(O)c(-c2ccc(O)c(CCC)c2)c1,91%
5,C=CCc1cc(-c2cccc(O)c2CC=C)ccc1O,79%

# Tested on: SH-SY5Y
# Assay: Neuroprotective activity in human SH-SY5Y cells assessed as inhibition of MPP+-induced cell death after 24 hrs by MTT assay
# Assay type: functional, cell-based
# Conditions: not given
# In short: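 SH-SY5Y neuroblastoma cells co-treated with MPP+ (1 mM) and compound (10–30 µM) at the same time for 24 h. MTT read-out, given as percent viability versus control without MPP+. Mean ± SEM, n = 4; ANOVA.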
row,SMILES,inhibition
1,C=CCc1cc(-c2cc(CCC)ccc2O)ccc1O,Dose-dependent effect
2,C#CCc1ccc(O)c(-c2ccc(O)c(CC=C)c2)c1,Dose-dependent effect
3,C=CCc1ccc(O)c(-c2ccc(O)c(CCC)c2)c1,Dose-dependent effect
4,CCCc1ccc(O)c(-c2ccc(O)c(CCC)c2)c1,Dose-dependent effect
5,C=CCc1ccc(O)c(-c2ccc(O)c(CC=C)c2)c1,Dose-dependent effect
6,C=CCc1cc(-c2ccc(O)c(CC=C)c2)ccc1O,Dose-dependent effect
7,C=CCc1cc(-c2cccc(O)c2CC=C)ccc1O,Dose-dependent effect

# Tested on: SH-SY5Y
# Assay: Neuroprotective activity in human SH-SY5Y cells assessed as inhibition of CHP and TBHP-induced cell death at 10 uM incubated for 30 mins prior to challenge measured after 3 hrs by MTT assay
# Assay type: functional, cell-based
# Conditions: not given
# In short: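 SH-SY5Y human neuroblastoma cells pretreated with compound at 10 µM for 30 min, then exposed to cumene hydroperoxide (CHP) or tert-butyl hydroperoxide (TBHP) at 300 µM for 3 h. Viability read by MTT and expressed relative to untreated control set as 100%. Mean ± SEM, n = 3; ANOVA.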
row,SMILES,inhibition
1,C=CCc1cc(-c2cc(CCC)ccc2O)ccc1O,Active
2,C#CCc1ccc(O)c(-c2ccc(O)c(CC=C)c2)c1,Active
3,C=CCc1ccc(O)c(-c2ccc(O)c(CCC)c2)c1,Active
4,CCCc1ccc(O)c(-c2ccc(O)c(CCC)c2)c1,Active
5,C=CCc1ccc(O)c(-c2ccc(O)c(CC=C)c2)c1,Active
6,C=CCc1cc(-c2ccc(O)c(CC=C)c2)ccc1O,Active
7,C=CCc1cc(-c2cccc(O)c2CC=C)ccc1O,Active
